PubChem BioAssay
The source made the active and inactive calls.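 How the source made its calls, unless noted: active means viability at or under a set limit in both replicates, limit being median viability minus 3 SD (cut at about 48% in these data, passing the limit was not always enough); inconclusive means at or under the limit in just one replicate; inactive means at or above the limit in both replicates.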

Assays:
[1] = reducers of endogenous Her2 protein level, primary screen, SKBR3 breast tumor cells, AlphaScreen, ATP viability (AID 461;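 active means Her2 level under about 52% in both replicate screens, with viability over 70% of control, limit read from the data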;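 on Her2 level: lower value means less Her2 protein in the cells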;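 on viability: percent of carrier control wells set as 100% viability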); conditions: 18-24 h, measured here: SKBR3 viability, ATP luminescence, at 10 µM
[2] = biological target: Receptor tyrosine-protein kinase erbB-2 (Homo sapiens) (UniProt P04626); assay: as above; conditions: 18-24 h, at 10 µM, stronger effect = lower value
Chain of Receptor tyrosine-protein kinase erbB-2 (Homo sapiens) (P04626 whole entry, looked up): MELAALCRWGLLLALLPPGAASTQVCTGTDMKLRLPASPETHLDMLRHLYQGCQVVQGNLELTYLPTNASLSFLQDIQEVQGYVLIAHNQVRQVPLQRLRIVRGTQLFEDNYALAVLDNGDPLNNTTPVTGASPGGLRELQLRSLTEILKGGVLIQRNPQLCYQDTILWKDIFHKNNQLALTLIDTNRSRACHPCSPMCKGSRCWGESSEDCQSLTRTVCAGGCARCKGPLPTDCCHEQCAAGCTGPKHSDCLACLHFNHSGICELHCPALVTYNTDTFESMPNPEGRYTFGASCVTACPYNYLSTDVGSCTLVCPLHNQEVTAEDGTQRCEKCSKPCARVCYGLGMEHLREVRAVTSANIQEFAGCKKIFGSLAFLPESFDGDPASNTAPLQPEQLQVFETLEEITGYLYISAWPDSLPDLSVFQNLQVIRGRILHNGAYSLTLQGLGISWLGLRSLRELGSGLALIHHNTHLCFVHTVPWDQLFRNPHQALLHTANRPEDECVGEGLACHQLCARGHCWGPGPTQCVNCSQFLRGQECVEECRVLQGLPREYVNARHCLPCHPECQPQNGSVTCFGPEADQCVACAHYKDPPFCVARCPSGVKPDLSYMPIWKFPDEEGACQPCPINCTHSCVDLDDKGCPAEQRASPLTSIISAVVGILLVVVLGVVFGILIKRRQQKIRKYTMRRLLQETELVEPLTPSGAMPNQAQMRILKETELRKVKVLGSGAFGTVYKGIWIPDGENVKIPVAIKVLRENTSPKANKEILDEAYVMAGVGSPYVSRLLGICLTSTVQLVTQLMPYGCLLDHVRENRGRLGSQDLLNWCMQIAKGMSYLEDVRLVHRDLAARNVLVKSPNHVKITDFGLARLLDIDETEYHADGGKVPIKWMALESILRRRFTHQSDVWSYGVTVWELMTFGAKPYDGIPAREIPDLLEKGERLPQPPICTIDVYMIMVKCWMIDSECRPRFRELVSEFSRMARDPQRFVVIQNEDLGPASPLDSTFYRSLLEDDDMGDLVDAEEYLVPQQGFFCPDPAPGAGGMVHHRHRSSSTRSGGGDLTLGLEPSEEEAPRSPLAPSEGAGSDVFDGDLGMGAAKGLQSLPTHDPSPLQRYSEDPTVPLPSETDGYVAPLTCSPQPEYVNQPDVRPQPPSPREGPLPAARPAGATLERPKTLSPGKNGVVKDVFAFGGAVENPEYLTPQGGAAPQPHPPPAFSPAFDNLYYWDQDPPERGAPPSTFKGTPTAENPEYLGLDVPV

[3] = SK-BR-3 cell growth inhibitors, pilot screen, 24 h, human (AID 572;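 active means viability at or below 10% of carrier control in both of two separate runs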;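 further: compound exposure lasted between 18 and 24 h rather than exactly 24 h; 100% = carrier-treated control wells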); conditions: SK-BR-3 viability, CellTiter-Glo luminescence, at 10 µM, stronger effect = lower value
[4] = HUVEC growth inhibition – cell-based, human, primary screen (AID 575;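 active means viability at or below 30% in both replicate assays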;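 further: 100% = median of untreated cell wells with 0.1% DMSO on each plate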); conditions: HUVEC proliferation, CellTiter-Glo luminescence, 72 h; at 10 µM; stronger effect = lower value
Outline: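 system = HUVEC primary cells | amount = 1250 cells/well | buffer or medium = supplemented EBM, 2% fetal bovine serum | dosing = single-point 10 µM, DMSO 0.1% final | times = 72 h compound incubation | detection = CTG luminescence | read-out = % viability relative to median vehicle-well signal on each plate | control set = vehicle and MePR control wells | format = collagen-coated 384-well format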

[5] = growth inhibitors of H69AR lung tumor, primary screen, human, duplicate replicates (AID 580); conditions: H69AR lung tumor cells viability, ATP luminescence, 72 h; at 10 µM; stronger effect = lower value;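 further: 100% = mean luminescence of untreated wells and 0% = no signal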
[6] = reversal of MRP1-mediated doxorubicin resistance, pilot screen, H69AR cells, doxorubicin co-treatment (AID 601;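 active means viability loss from added drug above about 55%, and viability with drug at most 40%, in both replicates, limit read from the data, passing the limit was not always enough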); conditions: CellTiter-Glo, 72 h, at 10 µM; for differential viability (reversal): stronger effect = higher value
[7] = 384-well plate pilot, post-Golgi transport modulator project, inhibition of yeast transport mutant growth (AID 636; in the data active means inhibition above about 31%); conditions: absorbance 615 nm, about 18 h, stronger effect = higher value
[8] = growth suppression of yeast trafficking mutant, preliminary HTS, modulators of trafficking downstream of Golgi apparatus project, 1536-format plate, OD 615 nm (AID 637; in the data active means inhibition above about 30%); conditions: yeast transport mutant growth, absorbance 615 nm, 18 h; stronger effect = higher value
[9] = H69AR cells + 2 uM doxorubicin, measured here: viability with 2 uM doxorubicin, stronger effect = lower value
[10] = H69AR cells, compound alone cytotoxicity

SMILES | viability [1] | Her2 level [2] | viability [3] | viability [4] | viability [5] | differential viability (reversal) ([6]; H69AR cells + 2 uM doxorubicin) | viability [6, 9] | viability [6, 10] | inhibition [7] | inhibition [8]
Cn1c2ccc(F)cc2c2ncn(CCN3CCOCC3)c(=O)c21 | 88.5% | 82.5% (inactive) | 88.5% (inactive) | 98.6% (inactive) | 97.4% (inactive) | 6.95% (inactive) | 90.4% | 97.4% | -6% (inactive) | -3.02% (inactive)
CN(CC(=O)NCCC1=CCCCC1)S(=O)(=O)c1ccc2c(c1)CCC(=O)N2 | 79% | 113% (inactive) | 79% (inactive) | 91.3% (inactive) | 110% (inactive) | 18% (inactive) | 91.7% | 110% | -2.27% (inactive) | -1.48% (inactive)
O=C(COC(=O)c1ccccc1Oc1ccccc1)NC1CCS(=O)(=O)C1 (stereo not given) | 107% | 104% (inactive) | 107% (inactive) | 98.8% (inactive) | 90% (inactive) | -8.6% (inactive) | 98.6% | 90% | 0.54% (inactive) | -5.57% (inactive)
COc1ccc(C(=O)CSc2nnc(C3CCCCC3)n2N)c(OC)c1 | 91.5% | 105% (inactive) | 91.5% (inactive) | 119% (inactive) | 83.3% (inactive) | 2% (inactive) | 81.3% | 83.3% | -4% (inactive) | -6.23% (inactive)
CCSc1nnc(NC(=O)CSc2ncccn2)s1 | 97.5% | 102% (inactive) | 97.5% (inactive) | 112% (inactive) | 107% (inactive) | 22.3% (inactive) | 84.5% | 107% | -5.07% (inactive) | -2.74% (inactive)
COc1ccc(NC(=O)CCCN2C(=O)C3C4C=CC(C4)C3C2=O)c(OC)c1 (stereo not given) | 110% | 94% (inactive) | 110% (inactive) | 82% (inactive) | 102% (inactive) | 5.03% (inactive) | 97.1% | 102% | -5% (inactive) | -5.09% (inactive)
COc1ccccc1N1CCN(C(=O)c2oc3cc(C)c(C)cc3c2C)CC1 | 117% | 104% (inactive) | 117% (inactive) | 82.4% (inactive) | 92.7% (inactive) | -2.22% (inactive) | 94.9% | 92.7% | -1.18% (inactive) | -2.62% (inactive)
CC1CCN(S(=O)(=O)c2cn(CC(=O)N3CCN(C)CC3)c(=O)c3ccccc23)CC1 | 122% | 97% (inactive) | 122% (inactive) | 104% (inactive) | 97.4% (inactive) | 0.39% (inactive) | 97% | 97.4% | -1.69% (inactive) | -7.46% (inactive)
CCOc1ccc(NC(=O)CN2CCN(CC(=O)Nc3ccc(F)c(F)c3)CC2)cc1 | 95% | 102% (inactive) | 95% (inactive) | 89.3% (inactive) | 79.8% (inactive) | 22.7% (inactive) | 57.1% | 79.8% | -3.6% (inactive) | 4.92% (inactive)
CN(C)c1nc(Oc2ccc(=O)n(C)n2)nc(N2CCOCC2)n1 | 94% | 98.5% (inactive) | 94% (inactive) | 95.7% (inactive) | 92.9% (inactive) | 1.74% (inactive) | 91.2% | 92.9% | -4.93% (inactive) | 1.64% (inactive)
O=C1CC(N2CCOCC2)C(=O)N1c1ccccc1Cl (stereo not given) | 103% | 87.5% (inactive) | 103% (inactive) | 87.2% (inactive) | 104% (inactive) | 7.5% (inactive) | 96.6% | 104% | -6.4% (inactive) | -5.24% (inactive)
Cc1ccc(CCNC(=O)C2CCN(S(=O)(=O)c3c(C)nn(C)c3C)CC2)cc1 | 103% | 115% (inactive) | 103% (inactive) | 114% (inactive) | 89% (inactive) | -7.15% (inactive) | 96.1% | 89% | -1.92% (inactive) | -2% (inactive)
O=c1cc(CSc2ccccn2)c2ccccc2[nH]1 | 91.5% | 76% (inactive) | 91.5% (inactive) | 85.2% (inactive) | 93.1% (inactive) | 8.09% (inactive) | 85.1% | 93.1% | -4.46% (inactive) | 4.13% (inactive)
CCn1c(=O)n(CC(=O)N(C)Cc2ccccc2)c(=O)c2ccccc21 | 110% | 93.5% (inactive) | 110% (inactive) | 75.7% (inactive) | 91.8% (inactive) | 1.03% (inactive) | 90.8% | 91.8% | 1.18% (inactive) | -0.48% (inactive)
CCCCOC(=O)CNc1nnc(SCC(=O)OCC)[nH]c1=O | 114% | 87% (inactive) | 114% (inactive) | 74.8% (inactive) | 98.6% (inactive) | 11.7% (inactive) | 86.9% | 98.6% | -0.91% (inactive) | -3.81% (inactive)
COc1ccc(N2C(=O)CC(NC3CC3)C2=O)cc1 (stereo not given) | 100% | 89.5% (inactive) | 100% (inactive) | 94.7% (inactive) | 91.2% (inactive) | 0.64% (inactive) | 90.5% | 91.2% | -3.82% (inactive) | -6% (inactive)
Cc1ccc(C)c(-n2c(CNC(=O)c3ccco3)nnc2SCC(=O)Nc2nnc(C)s2)c1 | 100% | 94% (inactive) | 100% (inactive) | 104% (inactive) | 96.6% (inactive) | 5.91% (inactive) | 90.7% | 96.6% | -5.6% (inactive) | 3.5% (inactive)
COc1cccc(Nc2cc(C)nc3ccccc23)c1 | 77% | 83% (inactive) | 77% (inactive) | 85.4% (inactive) | 74.4% (inactive) | -1.05% (inactive) | 75.4% | 74.4% | -4.4% (inactive) | 1.11% (inactive)
CC1=C/C(=C/N(C)c2ccccc2)C(=O)S1 | 109% | 94% (inactive) | 109% (inactive) | 79.7% (inactive) | 89.3% (inactive) | 4.12% (inactive) | 85.2% | 89.3% | 0.41% (inactive) | -3.49% (inactive)
CCN1CCCC1CNC(=O)CS(=O)(=O)Cc1nc(-c2ccccc2C)oc1C (stereo not given) | 97% | 92.5% (inactive) | 97% (inactive) | 83% (inactive) | 88.1% (inactive) | 0.015% (inactive) | 88.1% | 88.1% | -3.6% (inactive) | 1.64% (inactive)
CCN(CC)c1ncc(C)c(=O)[nH]1 | 103% | 106% (inactive) | 103% (inactive) | 105% (inactive) | 88.8% (inactive) | -5.64% (inactive) | 94.5% | 88.8% | -3.47% (inactive) | 19% (inactive)
Cc1nn(-c2ccc(Cl)cc2)c2sc(C(=O)N3CCN(c4ccccn4)CC3)cc12 | 103% | 80% (inactive) | 103% (inactive) | 51.6% (inactive) | 67.2% (inactive) | 9.58% (inactive) | 57.6% | 67.2% | -5.84% (inactive) | -2.54% (inactive)
CCC(C)NC(=O)CC1Oc2ccc(C)cc2NC1=O (stereo not given) | 105% | 99% (inactive) | 105% (inactive) | 90.3% (inactive) | 91.7% (inactive) | -2.57% (inactive) | 94.2% | 91.7% | 0.13% (inactive) | -3.28% (inactive)
Cc1nc2cccc(C(=O)NC3CCCCC3)c2o1 | 100% | 101% (inactive) | 100% (inactive) | 98.6% (inactive) | 93.1% (inactive) | 8.96% (inactive) | 84.2% | 93.1% | -3.73% (inactive) | 7.05% (inactive)
CN(C)CCCN1C(=O)c2oc3ccccc3c(=O)c2C1c1cccs1 (stereo not given) | 110% | 93.5% (inactive) | 110% (inactive) | 99% (inactive) | 86.1% (inactive) | 5.31% (inactive) | 80.8% | 86.1% | -1.95% (inactive) | 1.67% (inactive)
O=C(C1CCC1)N1CCc2cc(S(=O)(=O)Nc3ccc4c(c3)OCO4)ccc21 | 85.5% | 76% (inactive) | 85.5% (inactive) | 70.1% (inactive) | 91.6% (inactive) | 17.8% (inactive) | 73.8% | 91.6% | -6.27% (inactive) | -5.08% (inactive)
N#CCCCCn1c(-c2cncs2)nc2ccccc21 | 93.5% | 126% (inactive) | 93.5% (inactive) | 84.2% (inactive) | 93.8% (inactive) | 13.5% (inactive) | 80.3% | 93.8% | -5% (inactive) | -5.33% (inactive)
Cc1cc(Oc2ccccc2)nc(-c2ccccc2)n1 | 100% | 112% (inactive) | 100% (inactive) | 92.7% (inactive) | 99.1% (inactive) | 7.91% (inactive) | 91.2% | 99.1% | -1.17% (inactive) | -5.25% (inactive)
